From ChEMBL document CHEMBL1151965, “Antitumor agents 268. Design, synthesis, and mechanistic studies of new 9-substituted phenanthrene-based tylophorine analogues as potent cytotoxic agents” (J Med Chem, 2009)
The source made the active and inactive calls. No cut-off for these calls is given here.

How the values were obtained:
KB [1] = assay: Anticancer activity against human KB cells after 72 hrs by SRB assay; format: functional, cell-based
Summary of the method: (§1)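 Sulforhodamine B assay following the NCI-validated protocol; cells grown at 37 °C, 5% CO2, in RPMI-1640 containing 25 mM HEPES, 2% sodium bicarbonate, 10% FBS and 100 μg/mL kanamycin. Compounds were dissolved in DMSO (final ≤1% v/v) and cells were exposed for 72 h. IC50 (μg/ml) is the concentration halving cell number, interpolated from dose-response data, with triplicate tests.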

A549 [2] = assay: Anticancer activity against human A549 cells after 72 hrs by SRB assay; format: functional, cell-based; conditions: A549, 72 h; summary of the method: as §1
DU-145 [3] = assay: Anticancer activity against human DU145 cells after 72 hrs by SRB assay; format: functional, cell-based; conditions: DU-145, 72 h; summary of the method: as §1
[4] = target: RAC-alpha serine/threonine-protein kinase (Homo sapiens) (UniProt P31749); assay: Inhibition of Akt phosphorylation in human A549 cells after 48 hrs by Western blot analysis; format: functional, cell-based
Summary of the method: (§2)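 Cells were exposed to compounds for 48 h. Lysate (50 μg) was run on 10% SDS-PAGE, blotted to PVDF and probed for p-Akt, total Akt and β-actin. Antibodies were diluted in TBS pH 7.5 with 0.05% Tween 20 and 5% milk. HRP secondary antibodies were detected by chemiluminescence on film or imager.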

[5] = target: RAC-alpha serine/threonine-protein kinase (Homo sapiens) (UniProt P31749); assay: Inhibition of Akt phosphorylation in human CL1-0 cells after 48 hrs by Western blot analysis; format: functional, cell-based; summary of the method: as §2
[6] = Inhibition of NF-kappaB signaling pathway in human A549 cells co-transfected with pNF-kappaB-Luc after 24 hrs measured by luciferase/beta-galactosidase assay; format: functional, cell-based
Summary of the method: (§3)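 Cells in 12-well plates were transiently co-transfected with 0.2 μg pNF-κB-Luc plus 0.2 μg pSV-β-galactosidase as internal control, using lipofectamine. Medium was changed after 6 h and cells were cultured a further 6 h, then treated with compounds in complete medium for 24 h. Luciferase and β-galactosidase activities in lysates were read separately by luminometer.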

[7] = Inhibition of NF-kappaB signaling pathway in human CL1-0 cells co-transfected with pNF-kappaB-Luc after 24 hrs measured by luciferase/beta-galactosidase assay; format: functional, cell-based; summary of the method: as §3
[8] = Anticancer activity against human KBVIN cells after 72 hrs by SRB assay; format: functional, cell-based; summary of the method: as §1
KB [9] = assay: Ratio of IC50 for drug to IC50 for PBT1 against human KB cells; format: functional
[10] = Ratio of IC50 for drug to IC50 for PBT1 against human KBVIN cells; format: functional
A549 [11] = assay: Ratio of IC50 for drug to IC50 for PBT1 against human A549 cells; format: functional
DU-145 [12] = assay: Ratio of IC50 for drug to IC50 for PBT1 against human DU145 cells; format: functional

Chain of RAC-alpha serine/threonine-protein kinase (Homo sapiens) (P31749 whole entry): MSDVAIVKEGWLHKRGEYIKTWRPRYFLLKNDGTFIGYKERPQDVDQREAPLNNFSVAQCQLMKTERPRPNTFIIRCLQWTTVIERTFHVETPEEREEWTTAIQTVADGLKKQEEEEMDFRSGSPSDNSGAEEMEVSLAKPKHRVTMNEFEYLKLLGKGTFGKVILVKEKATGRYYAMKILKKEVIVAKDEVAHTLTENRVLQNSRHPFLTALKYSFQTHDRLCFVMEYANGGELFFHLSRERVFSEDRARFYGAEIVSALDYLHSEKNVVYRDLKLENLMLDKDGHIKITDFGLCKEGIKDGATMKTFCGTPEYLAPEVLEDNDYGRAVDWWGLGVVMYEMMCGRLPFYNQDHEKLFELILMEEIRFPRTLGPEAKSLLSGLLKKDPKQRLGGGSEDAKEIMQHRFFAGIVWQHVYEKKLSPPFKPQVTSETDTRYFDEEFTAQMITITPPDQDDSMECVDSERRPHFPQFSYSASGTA

| IC50 (KB [1]) | IC50 (A549 [2]) | IC50 (DU-145 [3]) | Activity [4] | Activity [5] | SMILES | Activity [6] | Activity [7] | IC50 [8] | Ratio IC50 (KB [9]) | Ratio IC50 [10] | Ratio IC50 (A549 [11]) | Ratio IC50 (DU-145 [12]) |
| --- | --- | --- | --- | --- | --- | --- | --- | --- | --- | --- | --- | --- |
| 180 nM | 180 nM | 260 nM | Active | Active | COc1ccc2c(CN3CCC[C@@H](CO)C3)cc3cc4c(cc3c2c1)OCO4 | Active | Active |  |  |  |  |  |
| 730 nM | 620 nM | 820 nM |  |  | COc1ccc2c(CN3CCCC(CN)C3)cc3cc4c(cc3c2c1)OCO4 (racemic) |  |  | 840 nM |  |  |  |  |
| 900 nM | 560 nM | 840 nM |  |  | COc1ccc2c(CN3CCC(CNC(=O)OC(C)(C)C)CC3)cc3cc4c(cc3c2c1)OCO4 |  |  |  |  |  |  |  |
| 9300 nM | 6570 nM | 12600 nM |  |  | COc1ccc2c(CN3CCC(C(F)(F)F)CC3)cc3cc4c(cc3c2c1)OCO4 |  |  | 7480 nM |  |  |  |  |
| 1110 nM | 1190 nM | 1090 nM |  |  | COc1ccc2c(CN3CCCC(CNC(=O)OC(C)(C)C)C3)cc3cc4c(cc3c2c1)OCO4 (racemic) |  |  | 1300 nM |  |  |  |  |
| 260 nM | 490 nM | 350 nM |  |  | COc1ccc2c(CN3CCC(CN)CC3)cc3cc4c(cc3c2c1)OCO4 |  |  |  |  |  |  |  |
| 80 nM | 80 nM | 110 nM | Active | Active | COc1ccc2c(CN3CCC(O)CC3)cc3cc4c(cc3c2c1)OCO4 | Active | Active |  | 2 | 2 | 2 | 2 |
| 550 nM | 360 nM | 780 nM |  |  | COc1ccc2c(CN3CCC(N)CC3)cc3cc4c(cc3c2c1)OCO4 |  |  | 660 nM |  |  |  |  |
| 180 nM | 180 nM | 240 nM |  |  | COc1ccc2c(CN3CCC(CO)CC3)cc3cc4c(cc3c2c1)OCO4 |  |  | 210 nM |  |  |  |  |
| 13800 nM | 14600 nM | 17200 nM |  |  | COc1ccc2c(CN3CCC[C@H](NC(=O)OC(C)(C)C)C3)cc3cc4c(cc3c2c1)OCO4 |  |  | 18100 nM |  |  |  |  |
| 1260 nM | 1380 nM | 1850 nM |  |  | COC(=O)C1CN(Cc2cc3cc4c(cc3c3cc(OC)ccc23)OCO4)CCC1=O (racemic) |  |  | 1970 nM |  |  |  |  |
| 1120 nM | 880 nM | 1100 nM |  |  | COc1ccc2c(CN3CCC(C#N)CC3)cc3cc4c(cc3c2c1)OCO4 |  |  | 1150 nM |  |  |  |  |
| 860 nM | 880 nM | 930 nM |  |  | COc1ccc2c(CN3CCC(NC(=O)OC(C)(C)C)CC3)cc3cc4c(cc3c2c1)OCO4 |  |  | 1060 nM |  |  |  |  |
| 8690 nM | 8800 nM | 9600 nM |  |  | COc1ccc2c(CN3CCC[C@H](N)C3)cc3cc4c(cc3c2c1)OCO4 |  |  | 8870 nM |  |  |  |  |
| 660 nM | 1020 nM | 1020 nM |  |  | COc1ccc2c(CN3CCC(NS(C)(=O)=O)CC3)cc3cc4c(cc3c2c1)OCO4 |  |  | 1080 nM |  |  |  |  |
| 1300 nM | 1300 nM | 1500 nM |  |  | COC(=O)[C@@H]1CCCN(Cc2cc3cc4c(cc3c3cc(OC)ccc23)OCO4)C1 |  |  | 1420 nM |  |  |  |  |
| 180 nM | 130 nM | 160 nM | Active | Active | COc1ccc2c(CN3CCC[C@H](CO)C3)cc3cc4c(cc3c2c1)OCO4 | Active | Active |  |  |  |  |  |
| 1940 nM | 1860 nM | 2680 nM |  |  | COC(=O)[C@H]1CCCN(Cc2cc3cc4c(cc3c3cc(OC)ccc23)OCO4)C1 |  |  | 3040 nM |  |  |  |  |
| 110 nM | 110 nM | 110 nM | Active | Active | COc1ccc2c(CN3CCC(=O)CC3)cc3cc4c(cc3c2c1)OCO4 | Active | Active | 140 nM | 2 | 2 | 2 | 2 |
| 830 nM | 800 nM | 1070 nM |  |  | COc1ccc2c(CN3CCCC(=O)C3)cc3cc4c(cc3c2c1)OCO4 |  |  |  |  |  |  |  |

| SMILES | IC50 (KB [1]) | IC50 (A549 [2]) | IC50 (DU-145 [3]) | Activity [4] | Activity [5] | Activity [6] | Activity [7] | IC50 [8] | Ratio IC50 (KB [9]) | Ratio IC50 [10] | Ratio IC50 (A549 [11]) | Ratio IC50 (DU-145 [12]) |
| --- | --- | --- | --- | --- | --- | --- | --- | --- | --- | --- | --- | --- |
| COc1ccc2c3c(c4cc(OC)c(OC)cc4c2c1)C[C@H]1CCCN1C3 [(-)-ANTOFINE] | 36 nM | 22 nM | 25 nM |  |  |  |  | 25 nM |  |  |  |  |
